Experimental data pooled from the literature.
Target: TGF-beta receptor type-2 (TGFBR2, Homo sapiens, UniProt P37173)

| Compound | observed | action | method | tested at | endpoint | result |
| --- | --- | --- | --- | --- | --- | --- |
| C[C@@H](c1cccc(C#N)c1)n1cc(Cl)cc(C(N)=O)c1=N | cell-free assay | – | competition with immobilised ligand | 1 µM | remaining binding | 100% |
| CNC(=O)c1cc(Oc2ccc(NC(=O)Nc3ccc(Cl)c(C(F)(F)F)c3)cc2)ccn1 | cell-free assay | – | – | 0.5 µM | remaining signal | 99.9% |
| Cc1sc(C(=O)NC2COC2)cc1-n1cc(NC(=O)Nc2c(F)cccc2Cl)cn1 | enzyme activity | inhibitor | – | 10 µM | remaining activity | 86.8% |
| CN1CC(Oc2cnc(C#N)cc2-c2ccn3nc(NC(=O)C4CC4)cc3c2)C1 | enzyme activity | inhibitor | – | 1 µM | inhibition | 11% |
| Cc1nc(C2CCN(C(=O)c3ccc(OC(F)(F)F)cc3N)CC2)c2ncc(N3CCN(C)CC3)cc2n1 | cell-free assay | – | competition with immobilised ligand | 1 µM | remaining binding | 93% |
| N#CCCc1ccc2c(c1)-c1[nH]c3ccc([N+](=O)[O-])cc3c1CC(=O)N2 | cell-free assay | – | – | 0.5 µM | remaining signal | 10.1% |
| CC(C)(C)c1nc(-c2cccc(NS(=O)(=O)c3c(F)cccc3F)c2F)c(-c2ccnc(N)n2)s1 | enzyme activity | inhibitor | radiometric | 1 µM | remaining activity | 42% |
| O=C1NC(=O)c2cc(Nc3ccc(F)cc3)c(Nc3ccc(F)cc3)cc21 | cell-free assay | – | – | 0.5 µM | remaining signal | 85.2% |
| CCC(=O)N[C@@H]1CC[C@H](C(=O)N(C)c2ccc(-c3nc4ccccc4o3)cc2)C1 | cell-free assay | – | competition with immobilised ligand | 1 µM | remaining binding | 100% |
| Cc1ccc(Nc2nccc(N(C)c3ccc4c(C)n(C)nc4c3)n2)cc1S(N)(=O)=O | cell-free assay | – | – | 0.5 µM | remaining signal | 100% |
| NS(=O)(=O)c1cc(NC(=O)Cc2ccccc2)ccc1Oc1cccc(Cl)c1 | cell-free assay | – | competition with immobilised ligand | 1 µM | remaining binding | 87% |
| CC(C)(O)[C@H]1CC[C@H](Nc2ccc3ncc(-c4cccc(C(F)(F)F)c4)n3n2)CC1 | enzyme activity | inhibitor | – | 1 µM | remaining activity | 73.8% |
